Experimental data reported in ChEMBL document CHEMBL5674883, “The Heterochromatin Landscape in Migrating Cells and the Importance of H3K27me3 for Associated Transcriptome Alterations” (Cells, 2018).

Assays:
Assay type in all cases: cell-based
[1] = biological target: Histone-lysine N-methyltransferase EZH2 (Mus musculus) (UniProt Q61188); assay: Inhibition of EZH2 in mouse B16-F1 migrating cells assessed as fold change in H3K27me3-buffered regulated Ankrd26-mRNA expression at 3 uM measured by […] analysis relative to control cells
Method in brief: (§1)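 Confluent B16-F1 cells on fibronectin-coated plates, cultured at 37 °C and 7% CO2, were scratched at multiple sites to induce migration. They were then held 3 h in growth medium containing 3 µM GSK343, with the inhibitor added 3 h before lysis. Unscratched cells served as controls. Poly A mRNA was analysed by RNA-seq (n=3 GSK343, n=5 controls). Linear models removed batch effects, and buffered genes were those altered only under GSK343 (FDR <0.05, fold change >1.3).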

[2] = biological target: Histone-lysine N-methyltransferase EZH2 (Mus musculus) (UniProt Q61188); assay: Inhibition of EZH2 in mouse B16-F1 migrating cells assessed as fold change in H3K27me3-buffered regulated Gm28989-mRNA expression at 3 uM measured by […] analysis relative to control cells; method in brief: as §1
[3] = biological target: Histone-lysine N-methyltransferase EZH2 (Mus musculus) (UniProt Q61188); assay: Inhibition of EZH2 in mouse B16-F1 migrating cells assessed as fold change in H3K27me3-independent regulated Klf15-mRNA expression at 3 uM measured by […] analysis relative to control cells
Method in brief: (§2)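 Confluent B16-F1 cells on fibronectin-coated plates were scratched at multiple sites, washed once with DMEM and left to migrate 3 h in growth medium (37 °C, 7% CO2); unscratched cells served as control. GSK343 (3 µM) was added 3 h before lysis. Poly A mRNA was sequenced (RNA-seq), with 5 replicates for untreated and 3 for treated cells. Differential expression was called by linear model with batch correction, at FDR <0.05 and fold change ≥1.3.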

[4] = biological target: Histone-lysine N-methyltransferase EZH2 (Mus musculus) (UniProt Q61188); assay: Inhibition of EZH2 in mouse B16-F1 migrating cells assessed as fold change in H3K27me3-buffered regulated Paxbp1-mRNA expression at 3 uM measured by […] analysis relative to control cells; method in brief: as §1
[5] = biological target: Histone-lysine N-methyltransferase EZH2 (Mus musculus) (UniProt Q61188); assay: Inhibition of EZH2 in mouse B16-F1 migrating cells assessed as fold change in H3K27me3-buffered regulated Nup37-mRNA expression at 3 uM measured by […] analysis relative to control cells; method in brief: as §1
[6] = biological target: Histone-lysine N-methyltransferase EZH2 (Mus musculus) (UniProt Q61188); assay: Inhibition of EZH2 in mouse B16-F1 migrating cells assessed as fold change in H3K27me3-buffered regulated Dlg4-mRNA expression at 3 uM measured by ChIP-seq analysis relative to control cells; method in brief: as §1
[7] = biological target: Histone-lysine N-methyltransferase EZH2 (Mus musculus) (UniProt Q61188); assay: Inhibition of EZH2 in mouse B16-F1 migrating cells assessed as fold change in H3K27me3-buffered regulated Rhbdf2-mRNA expression at 3 uM measured by […] analysis relative to control cells; method in brief: as §1
[8] = biological target: Histone-lysine N-methyltransferase EZH2 (Mus musculus) (UniProt Q61188); assay: Inhibition of EZH2 in mouse B16-F1 migrating cells assessed as fold change in H3K27me3-buffered regulated Stk10-mRNA expression at 3 uM measured by ChIP-seq analysis relative to control cells; method in brief: as §2
[9] = biological target: Histone-lysine N-methyltransferase EZH2 (Mus musculus) (UniProt Q61188); assay: Inhibition of EZH2 in mouse B16-F1 migrating cells assessed as fold change in H3K27me3-independent regulated Hells-mRNA expression at 3 uM measured by […] analysis relative to control cells; method in brief: as §2
[10] = biological target: Histone-lysine N-methyltransferase EZH2 (Mus musculus) (UniProt Q61188); assay: Inhibition of EZH2 in mouse B16-F1 migrating cells assessed as fold change in H3K27me3-independent regulated Coq10b-mRNA expression at 3 uM measured by […] analysis relative to control cells; method in brief: as §2
[11] = biological target: Histone-lysine N-methyltransferase EZH2 (Mus musculus) (UniProt Q61188); assay: Inhibition of EZH2 in mouse B16-F1 migrating cells assessed as fold change in H3K27me3-buffered regulated Gabre-mRNA expression at 3 uM measured by ChIP-seq analysis relative to control cells; method in brief: as §1
[12] = biological target: Histone-lysine N-methyltransferase EZH2 (Mus musculus) (UniProt Q61188); assay: Inhibition of EZH2 in mouse B16-F1 migrating cells assessed as fold change in H3K27me3-buffered regulated Fam60a-mRNA expression at 3 uM measured by […] analysis relative to control cells; method in brief: as §1
[13] = biological target: T1, RNA polymerase II (Mus musculus) (UniProt P08775+Q8CFI7+P97760+A0A3Q4L2S8+Q80UW8+P61219+P62488+Q923G2+P60898+O08740+Q63871+P62876); assay: Inhibition of RNA polymerase II in mouse B16-F1 migrating cells assessed as fold change in Kif18a-RNA stability at 0.1 mM measured by ChIP-seq analysis relative to control cells
[14] = biological target: T1, RNA polymerase II (Mus musculus); assay: Inhibition of RNA polymerase II in mouse B16-F1 migrating cells assessed as fold change in Zfp367-RNA stability at 0.1 mM measured by […] analysis relative to control cells
[15] = biological target: T1, RNA polymerase II (Mus musculus); assay: Inhibition of RNA polymerase II in mouse B16-F1 migrating cells assessed as fold change in Fth1-RNA stability at 0.1 mM measured by ChIP-seq analysis relative to control cells
[16] = biological target: T1, RNA polymerase II (Mus musculus); assay: Inhibition of RNA polymerase II in mouse B16-F1 migrating cells assessed as fold change in Alkbh2-RNA stability at 0.1 mM measured by […] analysis relative to control cells
[17] = biological target: T1, RNA polymerase II (Mus musculus); assay: Inhibition of RNA polymerase II in mouse B16-F1 migrating cells assessed as fold change in Rpl27-RNA stability at 0.1 mM measured by […] analysis relative to control cells
[18] = biological target: T1, RNA polymerase II (Mus musculus); assay: Inhibition of RNA polymerase II in mouse B16-F1 migrating cells assessed as fold change in Nrp1-RNA stability at 0.1 mM measured by […] analysis relative to control cells
[19] = biological target: T1, RNA polymerase II (Mus musculus); assay: Inhibition of RNA polymerase II in mouse B16-F1 migrating cells assessed as fold change in Rassf2-RNA stability at 0.1 mM measured by […] analysis relative to control cells
[20] = biological target: T1, RNA polymerase II (Mus musculus); assay: Inhibition of RNA polymerase II in mouse B16-F1 migrating cells assessed as fold change in Ets1-RNA stability at 0.1 mM measured by […] analysis relative to control cells
Method in brief: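 Mouse B16-F1 melanoma cells grown to confluence on fibronectin in DMEM/10% FCS at 37 °C, 7% CO2. Migration induced by multiple scratches and 3 h incubation; unscratched controls. DRB 0.1 mM added 3 h before lysis. RNA from poly A-selected mRNA was sequenced (RNA-seq, three replicates per DRB group). Fold change computed for DRB-treated migrating vs DRB-treated control cells; cutoffs fold change >1.3, FDR <0.05.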

[21] = biological target: T1, RNA polymerase II (Mus musculus); assay: Inhibition of RNA polymerase II in mouse B16-F1 migrating cells assessed as fold change in Zfp966-RNA stability at 0.1 mM measured by […] analysis relative to control cells
[22] = biological target: T1, RNA polymerase II (Mus musculus); assay: Inhibition of RNA polymerase II in mouse B16-F1 migrating cells assessed as fold change in Efcab7-RNA stability at 0.1 mM measured by ChIP-seq analysis relative to control cells
[23] = biological target: T1, RNA polymerase II (Mus musculus); assay: Inhibition of RNA polymerase II in mouse B16-F1 migrating cells assessed as fold change in Arf6-RNA stability at 0.1 mM measured by […] analysis relative to control cells
[24] = biological target: T1, RNA polymerase II (Mus musculus); assay: Inhibition of RNA polymerase II in mouse B16-F1 migrating cells assessed as fold change in Shprh-RNA stability at 0.1 mM measured by […] analysis relative to control cells

Histone-lysine N-methyltransferase EZH2 (Mus musculus), sequence (Q61188 whole entry): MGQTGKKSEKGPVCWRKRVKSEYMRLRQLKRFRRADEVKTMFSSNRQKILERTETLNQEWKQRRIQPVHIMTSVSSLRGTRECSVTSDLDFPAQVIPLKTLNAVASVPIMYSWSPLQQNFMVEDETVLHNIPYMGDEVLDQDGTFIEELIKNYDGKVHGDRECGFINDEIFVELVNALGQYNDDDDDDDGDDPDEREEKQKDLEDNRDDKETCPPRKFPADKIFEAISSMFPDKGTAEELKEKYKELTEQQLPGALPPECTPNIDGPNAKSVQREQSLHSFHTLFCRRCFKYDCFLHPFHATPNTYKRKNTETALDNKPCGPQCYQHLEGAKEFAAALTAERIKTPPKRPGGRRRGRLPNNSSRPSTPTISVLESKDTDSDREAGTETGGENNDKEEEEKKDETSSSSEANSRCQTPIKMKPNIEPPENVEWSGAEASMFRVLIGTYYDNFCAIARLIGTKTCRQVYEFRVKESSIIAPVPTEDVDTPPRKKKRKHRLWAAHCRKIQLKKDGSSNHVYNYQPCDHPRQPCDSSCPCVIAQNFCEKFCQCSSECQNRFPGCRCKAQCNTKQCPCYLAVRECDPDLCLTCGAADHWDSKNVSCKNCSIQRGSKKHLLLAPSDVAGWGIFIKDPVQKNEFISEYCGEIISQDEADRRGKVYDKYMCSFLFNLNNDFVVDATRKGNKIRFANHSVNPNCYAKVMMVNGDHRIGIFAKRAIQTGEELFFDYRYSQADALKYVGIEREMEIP

`CCCc1cc(C)[nH]c(=O)c1CNC(=O)c1cc(-c2ccnc(N3CCN(C)CC3)c2)cc2c1cnn2C(C)C` showed a log2FC [1] of -0.47, a log2FC [2] of 1.08 and a log2FC [3] of -0.5. It also gave a log2FC [4] of -0.55, a log2FC [5] of -0.38 and a log2FC [6] of 0.39. It also gave a log2FC [7] of -0.57, a log2FC [8] of -0.44 and a log2FC [9] of -0.45. For the same compound, the log2FC [10] was 0.56, the log2FC [11] was -0.84 and the log2FC [12] was -0.61.

For `OC[C@H]1O[C@@H](n2cnc3cc(Cl)c(Cl)cc32)[C@H](O)[C@@H]1O`, the log2FC [13] was -1.13, the log2FC [14] was -0.87 and the log2FC [15] was 0.6. For the same compound, the log2FC [16] was 0.66, the log2FC [17] was 0.51 and the log2FC [18] was -0.73. It also gave a log2FC [19] of -0.48, a log2FC [20] of -0.65 and a log2FC [21] of -0.82. For the same compound, the log2FC [22] was -0.79, the log2FC [23] was -0.51 and the log2FC [24] was -0.62.
